This note sets out measurements from ChEMBL document CHEMBL3085754, “Clicking 3'-azidothymidine into novel potent inhibitors of human immunodeficiency virus” (J Med Chem, 2013).

Calls of active or inactive are those of the source. The rule behind the calls is not given here.

In data set [1] the target is Human immunodeficiency virus type 1 reverse transcriptase (Human immunodeficiency virus 1) (UniProt Q72547). Put plainly: Binding affinity to HIV1 reverse transcriptase assessed as compound-terminated template/primer translocation from N-site to P-site of enzyme preincubated for 20 mins prior to TTP addition measured after 10 mins by gel electrophoretic analysis. An outline of the steps: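 50 nM 32P-labelled primer/RNA template with 300 nM RT in 120 mM Na cacodylate pH 7.0, 20 mM NaCl, 6 mM MgCl2 and 100 μM AZT-TP or triphosphate analogue, 20 min at 37°C, for chain-terminator incorporation. Varying TTP then added for 10 min, followed by 500 μM Fe(NH4)2SO4 cleavage. Products resolved by denaturing gel electrophoresis.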

Data set [2] has the same target. Kind of data set: Induction of AZT-resistant HIV1 reverse transcriptase assessed as rate of ATP-mediated excision of chain-terminating nucleotides by phosphorimaging analysis. In outline: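 5'-32P-labelled DNA primer annealed 1:1.5 to 40-nt RNA template, then chain-terminated with AZT-TP or the triphosphate analogue. AZT-resistant RT and terminated template/primer (2:1) in 50 mM Tris-HCl pH 8.0, 50 mM KCl. Started with 6 mM MgCl2 and 3 mM pyrophosphatase-pretreated ATP, 37°C. Stopped at timed points with formamide/EDTA dye and resolved by denaturing gel.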

In data set [3] the target is Human immunodeficiency virus type 1 reverse transcriptase (Human immunodeficiency virus 1, UniProt Q72547). Put plainly: Inhibition of HIV1 reverse transcriptase-mediated [H3]TTP incorporation into poly(rA)-oligo(dT)16 DNA preincubated for 5 mins prior to primer/template and substrate addition by liquid scintillation spectrometric analysis. In outline:
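10 nM wt HIV-1 RT preincubated 5 min with inhibitor in DMSO (1% final), then 40 nM poly(rA)-oligo(dT)16 and 10 μM [3H]TTP added. Buffer 50 mM Tris-HCl pH 8.0, 60 mM KCl, 10 mM MgCl2; 20 min at 37°C. Quenched with cold 10% TCA/20 mM pyrophosphate, glass-fibre filtered, washed with TCA and ethanol, incorporation counted by liquid scintillation.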

Data set [4] deals with Human immunodeficiency virus 1. Put plainly: Antiviral activity against NNRTI-resistant Human immunodeficiency virus 1. Format: functional, organism-based.
The subject of data set [5] is Human immunodeficiency virus 1. Put plainly: Antiviral activity against AZT-resistant Human immunodeficiency virus 1 expressing D67N/K70R/T215F/K219Q reverse transcriptase mutation. In kind it is functional, organism-based.
Data set [6] concerns Human immunodeficiency virus 1. Kind of data set: Antiviral activity against wild type Human immunodeficiency virus 1 expressing p24 infected in human HeLa P4/R5 cells preincubated for 16 hrs prior to virus infection measured after 48 hrs by beta-galactosidase-based single replication cycle assay. In kind it is functional, organism-based. The following applies: for EC50: Human immunodeficiency virus 1, P4/R5. In outline:
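P4R5 indicator cells express CD4, CXCR4, CCR5 and an HIV LTR-driven β-galactosidase reporter, and were kept in DMEM/10% FBS with puromycin. Cells were seeded at 5×10^3 per well and exposed to varying drug concentrations for 16 h. They were then inoculated with 25 ng HIV-1 p24 per well. Infection was quantified 48 h post-infection by fluorescence-based β-galactosidase detection.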

Data set [7] is described as follows: (§1) Cytotoxicity against human CEM-SS cells assessed as cell viability after 6 days by MTS assay. The following applies: CEM-SS cells. Format: cell-based.
Data set [8] has as its system Human immunodeficiency virus 1. Put plainly: Antiviral activity against Human immunodeficiency virus 1 3B infected in human CEM-SS cells assessed as inhibition of virus-induced cytopathic effect after 6 days by MTS assay. The following applies: 144 h. In kind it is functional, organism-based.
The subject of data set [9] is Human immunodeficiency virus 1. Kind of data set: Ratio of EC50 for NNRTI-resistant Human immunodeficiency virus 1 to EC50 for wild type Human immunodeficiency virus 1 expressing p24. Format: functional.
The subject of data set [10] is Human immunodeficiency virus 1. Put plainly: Ratio of EC50 for AZT-resistant Human immunodeficiency virus 1 to EC50 for wild type Human immunodeficiency virus 1 expressing p24. Format: functional.
Data set [11] can be described thus: Therapeutic index, ratio of CC50 for human CEM-SS cells to EC50 for Human immunodeficiency virus 1 3B. Format: cell-based. The following applies: read-out: Ratio CC50/EC50.
Data set [12] relates to CEM-SS. The description is as §1. In kind it is cell-based. Conditions: cem-ss, 144 h.
Data set [13] deals with CEM-SS. Kind of data set: Cytotoxicity against human CEM-SS cells assessed as cell viability at 10 uM after 6 days by MTS assay relative to control. In kind it is cell-based. Conditions: 144 h. On the technique in general: Tetrazolium dyes change colour on reduction, which living cells bring about.
Data set [14] concerns Human immunodeficiency virus 1. Put plainly: Antiviral activity against Human immunodeficiency virus 1 3B infected in human CEM-SS cells assessed as inhibition of virus-induced cytopathic effect at 10 uM after 6 days by MTS assay relative to control. In kind it is functional. Conditions: 144 h.
For data set [15], the target named is Human immunodeficiency virus type 1 reverse transcriptase (Human immunodeficiency virus 1) (UniProt Q72547). Kind of data set: Binding affinity to HIV1 reverse transcriptase assessed as compound incorporation into DNA by primer extension assay.

On to `Cc1cn([C@H]2C[C@H](n3nncc3-c3cccc4ccccc34)[C@@H](COP(=O)(O)OP(=O)(O)OP(=O)(O)O)O2)c(=O)[nH]c1=O`, for which the outcome in data set [1] was Active. Also, the Activity in data set [2] worked out at 0.0126 min⁻¹. In data set [3], the IC50 – broadly, the concentration that inhibits the measured activity by half – stood at 3700 nM.

Regarding `Cc1cn([C@H]2C[C@H](N=[N+]=[N-])[C@@H](CO)O2)c(=O)[nH]c1=O` [ZIDOVUDINE], the outcome in [1] was Active. Moreover, the Activity in data set [2] came out at 0.024 min⁻¹. Further, the concentration giving a half-maximal response (EC50) (as a rule, the concentration needed to bring the measured effect to its halfway point) was 120 nM in data set [4], 7900 nM in data set [5], 140 nM in data set [6] and 5.3 nM in data set [8]. Moreover, the cytotoxic concentration (CC50) (as a rule, the concentration that lowers cell viability or growth by half) at 144 h in data set [7] is more than 1000 nM.

As for `Cc1cn([C@H]2C[C@H](n3nncc3-c3cccc4ccccc34)[C@@H](CO)O2)c(=O)[nH]c1=O`, the results for the “Ratio EC50” value in data set [9] and in data set [10] were 0.6 and 9, respectively. Moreover, the EC50 in data set [4] was 600 nM; in [5] it was 9100 nM; in [6], 1000 nM; in data set [8], 67 nM. In addition, the Activity result was “Dose-dependent effect” in [6] and 100% in the data set on CEM-SS [13]. Besides, the selectivity ratio in data set [11] is 910. For the same molecule, the CC50 with CEM-SS [12] stood at 61000 nM. Further, in data set [14], the inhibition (usually the percentage by which the read-out fell short of the control) at 10 µM stood at 83%.

For the molecule `Cc1cn([C@H]2C[C@H](O)[C@@H](COP(=O)(O)OP(=O)(O)OP(=O)(O)O)O2)c(=O)[nH]c1=O`, the outcome in data set [15] was Active.

`Cc1cn([C@H]2C[C@H](n3nncc3-c3cc4ccccc4c4ccccc34)[C@@H](COP(=O)(O)OP(=O)(O)OP(=O)(O)O)O2)c(=O)[nH]c1=O`: half-maximal inhibition in data set [3] (IC50) required 11800 nM.
